The structures appear in SMILES notation. Activity calls are given as the source filed them. The rule behind the calls is not given here. Bounds are passed on as bounds.

22 compounds from ChEMBL document CHEMBL4145456, “Synthesis and biological evaluation of novel 2-arylvinyl-substituted naphtho[2,3-d]imidazolium halide derivatives as potent antitumor agents” (Eur J Med Chem, 2018) can be followed below.

The test system of data set [1] is PC-3. In words: Antiproliferative activity against human PC3 cells after 48 hrs by CellTiter 96 aqueous one solution assay. In kind it is functional, cell-based. The settings on record: PC-3, 48 h. The procedure, abridged: (§1)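 Cells in 10% FBS medium with penicillin/streptomycin at 37°C, 5% CO2, seeded at 3000-10000 per well and precultured 1 day. DMSO stocks (10 mM) were diluted to a 10 µM top working solution, then serially diluted 3-fold in medium. Exposure was 48 h. Read-out was MTS tetrazolium-to-formazan absorbance at 492 nm. IC50 came from a three-parameter logistic fit, mean of three independent experiments.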

Data set [2] has as its system HeLa. Put plainly: Antiproliferative activity against human HeLa cells after 48 hrs by CellTiter 96 aqueous one solution assay. Format: functional, cell-based. A digest of the protocol: as §1
In data set [3] the test system is A-375. Put plainly: Antiproliferative activity against human A375 cells after 48 hrs by CellTiter 96 aqueous one solution assay. In kind it is functional, cell-based. The settings on record: A-375, 48 h. A digest of the protocol: as §1
The test system of data set [4] is Ehrlich. Put plainly: Antitumor activity against mouse EAC cells implanted in ICR mouse assessed as tumor growth inhibition at 30 mg/kg, ip qd dosed for 10 consecutive days relative to control. The settings on record: read-out: TGI.
In data set [5] the test system is Mus musculus. In words: Toxicity in ICR mouse implanted with EAC cells assessed as decrease in spleen index at 0.06 to 0.6 mg/kg, ip qd dosed for 10 consecutive days. In kind it is organism-based. The settings on record: in vivo. The procedure, abridged:
(§2)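 Adult male ICR mice, 6 weeks, 20-25 g, n=7 per group. Given 5×10^6 EAC cells s.c. in the right thigh; cells came from intraperitoneal passage in donor mice. From day 1, dosed i.p. daily for 10 d (0.1 mL/10 g) in saline with 4% DMA and 2% Solutol HS15; vehicle controls included. Spleen and thymus weighed at sacrifice; organ index is organ weight/body weight.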

Data set [6] relates to Mus musculus. In words: Toxicity in ICR mouse implanted with EAC cells assessed as decrease in thymus index at 0.06 to 0.6 mg/kg, ip qd dosed for 10 consecutive days. In kind it is organism-based. The settings on record: in vivo. A digest of the protocol: as §2
For data set [7], the species on record is Homo sapiens. In words: Induction of microtubule disruption in human A375 cells assessed as cell shrunk with improper microtubule bundling at 70 nM after 24 hrs by FITC/DAPI staining-based fluorescence assay. The procedure, abridged:
(§3)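 A375 cells grown in 96-well plates, 8×10^3 cells/well, exposed to DMSO vehicle or compound for 24 h at 37°C. Cells were washed, then fixed, blocked and permeabilized. They were stained overnight with monoclonal α-tubulin primary antibody, then 3 h with FITC-labelled secondary; nuclei counterstained with DAPI. Imaged on an automated imaging system at 200×. Paclitaxel served as positive control.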

The species named for data set [8] is Homo sapiens. Put plainly: Induction of microtubule disruption in human A375 cells assessed as cell detachment at 70 nM after 24 hrs by FITC/DAPI staining-based fluorescence assay. A digest of the protocol: as §3
For data set [9], the species on record is Homo sapiens. Put plainly: Induction of microtubule disruption in human A375 cells assessed as appearance of rounded cell at 70 nM after 24 hrs by FITC/DAPI staining-based fluorescence assay. The procedure, abridged: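 A375 cells at 8×10^3 per well were treated for 24 h at 37°C, then washed, fixed, blocked and permeabilized. They were stained with anti-α-tubulin overnight and a FITC secondary for 3 h, and nuclei were counterstained with DAPI. Automated imaging was at 200×, and rounded cells were scored from morphology.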

The test system of data set [10] is A-375. Put plainly: Induction of apoptosis in human A375 cells assessed as decrease in Bcl-2 expression at 10 to 1000 nM after 48 hrs by Western blot analysis. Format: functional, cell-based. A digest of the protocol:
(§4)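 A375 cells at 1×10^5 per well were treated for 48 h and lysed in RIPA buffer. Equal protein was run on 12% SDS-PAGE and transferred to PVDF, which was blocked in 5% milk/PBS for 1 h at room temperature. Primary antibodies (survivin, caspase-3, Bcl-2, PARP, p-ERK, total ERK, GAPDH) were used at 1:1000. GAPDH served as loading control.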

Data set [11] concerns A-375. Put plainly: Induction of apoptosis in human A375 cells assessed as decrease in survivin expression at 10 to 1000 nM after 48 hrs by Western blot analysis. In kind it is functional, cell-based. A digest of the protocol: as §4
For data set [12], the system named is PC-3. In words: Induction of apoptosis in human PC3 cells assessed as viable cells at 1 nM after 24 hrs by Annexin V/propidium iodide staining-based FACS analysis (reference value: 97.0%). Format: functional. The settings on record: PC-3, 24 h, read-out: Activity.
For data set [13], the system named is A-375. Put plainly: Induction of apoptosis in human A375 cells assessed as increase in procaspase-3 cleavage at 10 to 1000 nM after 48 hrs by Western blot analysis. Format: functional, cell-based. A digest of the protocol:
as §4

Data set [14] has as its system PC-3. In words: Induction of apoptosis in human PC3 cells assessed as viable cells at 100 nM after 24 hrs by Annexin V/propidium iodide staining-based FACS analysis (reference value: 97.0%). Format: functional. The following applies: PC-3, 24 h, read-out: Activity.
The test system of data set [15] is A-375. Put plainly: Induction of apoptosis in human A375 cells assessed as viable cells at 100 nM after 24 hrs by Annexin V/propidium iodide staining-based FACS analysis (reference value: 92.2%). In kind it is functional. The following applies: A-375, 24 h, read-out: Activity.
The subject of data set [16] is PC-3. In words: Induction of apoptosis in human PC3 cells assessed as viable cells at 10 nM after 24 hrs by Annexin V/propidium iodide staining-based FACS analysis (reference value: 97.0%). Format: functional. The settings on record: PC-3, 24 h, read-out: Activity.
For data set [17], the system named is A-375. In words: Induction of apoptosis in human A375 cells assessed as viable cells at 1000 nM after 24 hrs by Annexin V/propidium iodide staining-based FACS analysis (reference value: 92.2%). In kind it is functional. The settings on record: A-375, 24 h, read-out: Activity.
For data set [18], the system named is A-375. In words: Induction of apoptosis in human A375 cells assessed as viable cells at 10 nM after 24 hrs by Annexin V/propidium iodide staining-based FACS analysis (reference value: 92.2%). Format: functional. The following applies: A-375, 24 h, read-out: Activity.
Data set [19] deals with A-375. In words: Induction of apoptosis in human A375 cells after 24 hrs by Annexin V/propidium iodide staining-based FACS analysis. In kind it is functional, cell-based.

`CC[n+]1c2c(n(C(C)C)c1/C=C/c1ccc(O)cc1)C(=O)c1ccccc1C2=O`: the IC50 is 72 nM in [1], over 30000 nM in [2] and 5580 nM in data set [3].

Regarding `CC[n+]1c2c(n(C3CC3)c1/C=C/c1ccccc1)C(=O)c1ccccc1C2=O`, the IC50 in data set [1] came out at 38 nM; in [2], 6540 nM; in data set [3] it was 1310 nM.

For the compound `CC[n+]1c2c(n(C(C)C)c1/C=C/c1ccc(O)c(OC)c1)C(=O)c1ccccc1C2=O`, the IC50 was 90 nM in data set [1], over 30000 nM in data set [2] and 6580 nM in [3].

As for `CC[n+]1c2c(n(C3CC3)c1/C=C/c1ccc(OC)c(OC)c1)C(=O)c1ccccc1C2=O`, the IC50 in [1] is 66 nM; in [2] it was 13500 nM; in data set [3] it was 8000 nM.

In the case of `CC[n+]1c2c(n(C3CC3)c1/C=C/c1cccc([N+](=O)[O-])c1)C(=O)c1ccccc1C2=O`, the IC50 in data set [1] came to 28 nM; in data set [2], 11300 nM; in data set [3], 5360 nM.

`CC[n+]1c2c(n(C3CC3)c1/C=C/c1cc(OC)c(OC)c(OC)c1)C(=O)c1ccccc1C2=O`: the IC50 in data set [1] is 143 nM; in data set [2] it was over 30000 nM; in [3] it was 26000 nM.

On to `CC[n+]1c2c(n(C(C)C)c1/C=C/c1cccc(O)c1)C(=O)c1ccccc1C2=O`, for which the IC50 is 140 nM in [1], 13000 nM in [2] and 2940 nM in [3].

Take `COCC[n+]1c2c(n(Cc3cccc(OC)c3)c1/C=C/c1c[nH]c3ccccc13)C(=O)c1ccccc1C2=O`: the IC50 came to 215 nM in data set [1], 1370 nM in [2] and 353 nM in [3].

Turning to `O=P1(N(CCCl)CCCl)NCCCO1` (stereo not drawn) [CYCLOPHOSPHAMIDE ANHYDROUS], in [4], the inhibition in vivo at 30 mg/kg was determined as 48.9%.

For the compound `CC[n+]1c2c(n(C(C)C)c1/C=C/c1c[nH]c3ccccc13)C(=O)c1ccccc1C2=O`, the concentration for half-maximal inhibition (IC50) was found to be 71 nM in data set [1], 6120 nM in data set [2] and 553 nM in data set [3].

For `COCC[n+]1c2c(n(Cc3cccc(OC)c3)c1/C=C/c1cccc(O)c1)C(=O)c1ccccc1C2=O`, the IC50 in data set [1] is 222 nM; in data set [2] it was 7330 nM; in data set [3], 1120 nM.

In the case of `CC[n+]1c2c(n(C3CC3)c1/C=C/c1ccc(O)c(OC)c1)C(=O)c1ccccc1C2=O`, the values for the concentration for half-maximal inhibition (IC50) in data set [1], in data set [2] and in data set [3] were 38 nM, 18500 nM and 13900 nM, respectively.

On to `COCC[n+]1c2c(n(Cc3ccccc3)c1/C=C/c1c[nH]c3ccccc13)C(=O)c1ccccc1C2=O.[Br-]`, for which the Activity result in [5] and in [6] was “Non-Toxic” each time.

With `COCC[n+]1c2c(n(Cc3ccccc3)c1/C=C/c1cccc(O)c1)C(=O)c1ccccc1C2=O`, the IC50 in data set [1] was determined as 100 nM; in data set [2], 4860 nM; in data set [3], 791 nM.

`CC[n+]1c2c(n(C(C)C)c1/C=C/c1ccc([N+](=O)[O-])cc1)C(=O)c1ccccc1C2=O`: the figures for the IC50 in data set [1], in data set [2] and in data set [3] were 39 nM, 9930 nM and 1430 nM, respectively.

On to `COCC[n+]1c2c(n(Cc3ccccc3)c1/C=C/c1ccc(O)c(OC)c1)C(=O)c1ccccc1C2=O`, for which the IC50 came to 22 nM in data set [1], 1130 nM in [2] and 536 nM in [3].

For `CC(=O)O[C@H]1C(=O)[C@@]2(C)[C@H]([C@H](OC(=O)c3ccccc3)[C@]3(O)C[C@H](OC(=O)[C@H](O)[C@@H](NC(=O)c4ccccc4)c4ccccc4)C(C)=C1C3(C)C)[C@]1(OC(C)=O)CO[C@@H]1C[C@@H]2O`, the result in data set [7], in [8] and in data set [9] was Active.

With `COCC[n+]1c2c(n(Cc3ccccc3)c1C)C(=O)c1ccccc1C2=O`, the IC50 was determined as 73 nM in data set [1], 10000 nM in data set [2] and 1140 nM in data set [3].

Regarding `CC[n+]1c2c(n(C3CC3)c1/C=C/c1c[nH]c3ccccc13)C(=O)c1ccccc1C2=O`, the results for the IC50 in data set [1], in data set [2] and in data set [3] were 52 nM, 2050 nM and 891 nM, respectively.

On to `CC[n+]1c2c(n(C(C)C)c1/C=C/c1ccc(C)cc1)C(=O)c1ccccc1C2=O`, for which the outcome in [10], in data set [11] and in data set [13] was Active. The IC50 amounted to 22 nM in data set [1], 1120 nM in [2] and 1070 nM in [3]. Moreover, the viability at 0.001 µM in [12] worked out at 98%. For the same compound, the viability at 0.1 µM in [14] turned out to be 75.6%; in [15], 82.2%. For the same compound, the viability at 0.01 µM in data set [16] stood at 96.5%; in data set [18], 88.3%. Besides, the viability at 1 µM in [17] was found to be 65.7%. Besides, the Activity result in data set [19] was “Dose-dependent effect”.

Regarding `COCC[n+]1c2c(n(Cc3cccc(OC)c3)c1/C=C/c1cc(OC)c(OC)c(OC)c1)C(=O)c1ccccc1C2=O`, the IC50 in data set [1] stood at 291 nM; in data set [2], 7500 nM; in data set [3], 1000 nM.

Regarding `COCC[n+]1c2c(n(Cc3ccccc3)c1/C=C/C=C/c1ccccc1)C(=O)c1ccccc1C2=O`, the IC50 came to 212 nM in [1], 1280 nM in data set [2] and 551 nM in data set [3].
